Key:
[1] = tested on: MV3 melanoma-induced angiogenesis; experiment: MV3 tumor-induced angiogenesis in quail embryonic CAM; type: in vivo, Japanese quail (Coturnix coturnix japonica); details: MV3 on quail CAM, 20 μg daily, day 12
Procedure, shortened: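 Japanese quail eggs ethanol-cleaned, kept at 37°C without CO₂ to embryonic day 3, then opened and contents moved to 6-well plates at 37°C. Day 6: MV3 cells (1 × 10⁷/50 μl PBS) applied onto CAM; after 24 h growth, 20 μg test compound per 50 μl PBS daily. Tumors excised and weighed; remaining membrane slide-mounted, fractal dimension (Df) measured in square area opposite the tumor.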

α1β1 integrin = details: reduced disulfide bonds, cysteines blocked with vinylpyridine; cited from earlier work
dHMVEC [2] = experiment: dHMVEC proliferation assay; type: cell-based, human; details: BrdUrd, induced by 2% FBS or 50 ng/ml hrVEGF or vpVEGF, 2 μM obtustatin for VEGF
[3] = type: in vivo, mouse; details: mice
dHMVEC [4] = experiment: Apoptosis assays in dHMVEC; type: cell-based, human; details: 2 μM
Procedure, shortened: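 Primary adult dermal microvascular endothelial cells (passages 5–8, complete EBM-2). Annexin V: 2 μM test compound 16 h in complete EBM-2, cells detached, annexin V-FITC stained, two-colour flow cytometry within 1 h. Caspase 3: ±2 μM 16 h in complete medium, vincristine 50 μg/ml as positive control, lysates read by colorimetric ELISA at 450 nm. Morphology: 90% confluent cells, 2 μM 24 h, 2% paraformaldehyde-fixed, phase contrast 200×.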

B16F10 mouse melanoma = experiment: B16F10 melanoma growth in syngeneic C57BL/6 mice; type: in vivo; details: for effect on tumor growth, i.p. route: B16F10 melanoma model
Procedure, shortened: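 Daily caliper volumes (width² × length × 0.52). Formalin-fixed paraffin 5-μm sections: anti-von Willebrand factor vessels counted in 10 high-power fields (400×) and averaged, blinded, 3 investigators; colorimetric TUNEL; S.D. from 5 animals.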

[5] = type: in vivo, mouse; details: mice, Western blot, variety of time intervals
MV3 = experiment: Apoptosis in MV3 melanoma cell line; type: cell-based; details: MV3 human melanoma cell line (data not shown)
B16F10 = experiment: Apoptosis in B16F10 melanoma cell line; type: cell-based; details: B16F10 mouse melanoma cell line (data not shown)
[6] = cited from earlier work

| Compound | tumor-induced angiogenesis, angiogenesis index as fractal dimension (Df) [1] | change of activity against α1β1 integrin versus native obtustatin (α1β1 integrin) | endothelial cell proliferation (dHMVEC [2]) | behavioral signs and body weight ([3]; single i.v. doses up to 20 mg/kg, 10 days observation) | H&E sections of liver ([3]; single i.v., 10 mg/kg and 20 mg/kg groups, after 10 days) | H&E sections of spleen ([3]; single i.v., 20 mg/kg group, after 10 days) | H&E sections of brain, lung, kidney, liver and spleen ([3]; single i.v., all concentrations up to 7 mg/kg, after 10 days) | caspase 8, fluorescent ELISA and Western blot (dHMVEC [4]; 2 hours) | caspase 3, colorimetric ELISA and Western blot (dHMVEC [4]; 16 hours (ELISA)) | annexin V binding (early apoptosis), flow cytometry (dHMVEC [4]; 16 hours, complete EBM-2 media) | cell morphology (dHMVEC [4]; 24 hours, complete medium with 5% FBS) | effect on tumor growth, i.p. route (B16F10 mouse melanoma; 2.5 mg/kg i.p. (data not shown)) | effect on tumor growth, i.p. route (B16F10 mouse melanoma; 5 mg/kg i.p. (data not shown)) | vessel number in paraffin sections of tumor (anti-von Willebrand factor) (B16F10 mouse melanoma; B16F10 melanoma, obtustatin treated animals vs control) | TUNEL staining of endothelial cells in tumor sections (B16F10 mouse melanoma; B16F10 melanoma, obtustatin-treated animals) | body weight during multiple injections (B16F10 mouse melanoma; melanoma experiments in mice, 5 and 2.5 mg/kg i.v., multiple injections) | detection in blood plasma after i.p. injection [5] | apoptosis induction (MV3) | apoptosis induction (B16F10) | half life time [6] |
| --- | --- | --- | --- | --- | --- | --- | --- | --- | --- | --- | --- | --- | --- | --- | --- | --- | --- | --- | --- | --- |
| Ethylpyridylated(EP)-obtustatin [EP-obtustatin] | no activity | over four orders of magnitude decreasing activity | – | – | – | – | – | – | – | – | – | – | – | – | – | – | – | – | – | – |
| obtustatin | significantly diminished | – | potent inhibitor of endothelial cell proliferation | did not reveal any toxic side effects | small areas of inflammations and necrotic patches in liver | significant necrotic patches in all animals | no effects | appears to be activated | release of caspase 3 | annexin V binds to the surface of dHMVEC | typical apoptotic morphology | no effect on tumor growth | only slightly, close to no significant ratio tumor suppression | significant reduction of vessel number | positive staining of DNA strand breaks | did not show any changes in body weight | not detectable | no apoptotic properties | no apoptotic properties | – |
| O=c1[nH]cc(F)c(=O)[nH]1 [5-fluorouracil (5-FU), 5-fluorouracil] | – | – | – | – | – | – | – | – | – | – | – | – | – | – | – | – | – | – | – | about 100 minutes |
